Values after ≈ are worked out from the molar mass of the structure shown. Active and inactive are the calls of the source. The rule behind the calls is not given here.
Tests used:
[1] = biological target: T1, Free fatty acid receptor 1 (Homo sapiens, UniProt O14842); experiment: Agonist activity at human FFA1 receptor expressed in human 1321N1 cells measured for 50 intervals of 0.4 secs by calcium mobilization assay relative to TUG-20; assay type: functional, cell-based
In short: (§1)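 Ca²⁺ read-out at human FFA1. Efficacy is expressed relative to TUG-20 (3-(4-(benzyloxy)phenyl)propanoic acid).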

[2] = biological target: T2, Free fatty acid receptor 4 (Homo sapiens, UniProt Q5NUL3); experiment: Agonist activity at human C-terminal YFP-tagged FFA4 receptor expressed in HEK293 cells incubated for 5 mins by BRET based beta-arrestin 2 recruitment assay; assay type: cell-based
T2 sequence (Q5NUL3 whole entry): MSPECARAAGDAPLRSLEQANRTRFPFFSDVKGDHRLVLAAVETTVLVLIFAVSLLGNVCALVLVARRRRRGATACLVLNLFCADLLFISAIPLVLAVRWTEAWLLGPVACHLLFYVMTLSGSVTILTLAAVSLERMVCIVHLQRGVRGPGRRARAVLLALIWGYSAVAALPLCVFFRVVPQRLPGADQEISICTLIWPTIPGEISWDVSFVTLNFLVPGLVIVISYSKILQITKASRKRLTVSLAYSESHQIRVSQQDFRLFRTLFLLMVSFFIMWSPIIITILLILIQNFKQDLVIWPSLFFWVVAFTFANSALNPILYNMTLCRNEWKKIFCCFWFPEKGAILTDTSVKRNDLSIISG
In short: (§2)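 Human FFA4 counter-screen using a β-arrestin mobilization read-out. Efficacy is expressed relative to a reference alkyne FFA1 agonist tested at 10 μM.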

[3] = biological target: T3, Free fatty acid receptor 4 (Homo sapiens) (UniProt Q5NUL3); experiment: Agonist activity at human C-terminal YFP-tagged FFA4 receptor expressed in HEK293 cells incubated for 5 mins by BRET based beta-arrestin 2 recruitment assay relative to TUG-424; assay type: cell-based; in short: as §2
T3 sequence (whole entry): T2 sequence (Q5NUL3 whole entry)

[4] = biological target: T1, Free fatty acid receptor 1; experiment: Agonist activity at human FFA1 receptor expressed in human 1321N1 cells measured for 50 intervals of 0.4 secs by calcium mobilization assay; assay type: functional, cell-based; in short: as §1
[5] = Drug metabolism in human liver microsomes assessed as cytochrome P450-mediated compound oxidation by measuring drug recovery after 1 hr by HPLC analysis; assay type: ADME; details: read-out: Drug recovery
[6] = AUC (0 to infinity) in C57BL/6 mouse plasma at 10 mg/kg, po; assay type: ADME, organism-based; design: dose 10 mg/kg, route oral, time infinity
Mus musculus [7] = experiment: Antidiabetic activity in C57BL/6 mouse assessed as increase in plasma insulin level at 10 mg/kg administered 15 mins through oral gavage prior to glucose challenge measured after 30 mins by ELISA; assay type: functional, organism-based
[8] = Chemical stability in 0.1 M phosphate buffered saline assessed as drug recovery at 37 degC after 24 hrs; assay type: physicochemical; details: read-out: Drug recovery
[9] = Lipophilicity, log D of compound at pH 7.4; assay type: physicochemical; details: buffer
[10] = Aqueous kinetic solubility in phosphate buffered saline at 200 uM by turbidimetric assay; assay type: physicochemical; details: read-out: Kinetic_solubility
Mus musculus [11] = experiment: Antidiabetic activity in C57BL/6 mouse assessed as reduction in plasma glucose level at 10 mg/kg administered 15 mins through oral gavage prior to glucose challenge measured after 30 to 120 mins by OGTT; assay type: functional, organism-based
[12] = Cmax in C57BL/6 mouse plasma at 10 mg/kg, po; assay type: ADME, organism-based; design: dose 10 mg/kg, route oral
[13] = Chemical stability in fasted state simulated gastric fluid assessed as drug recovery at 37 degC after 2 hrs; assay type: physicochemical; details: read-out: Drug recovery
[14] = Half life in C57BL/6 mouse plasma at 10 mg/kg, po; assay type: ADME, organism-based
Mus musculus [15] = experiment: Clearance in C57BL/6 mouse plasma at 10 mg/kg, po; assay type: ADME, organism-based; details: in vivo
[16] = Tmax in C57BL/6 mouse plasma at 10 mg/kg, po; assay type: ADME, organism-based
[17] = Chemical stability in fed state simulated intestinal fluid assessed as drug recovery at 37 degC after 2 hrs; assay type: physicochemical; details: read-out: Drug recovery
[18] = biological target: T1, Free fatty acid receptor 1; experiment: Potency index, ratio of alpha-linolenic acid EC50 to compound EC50 for human FFA1 receptor expressed in human 1321N1 cells; assay type: cell-based
[19] = Ratio of Cmax in C57BL/6 mouse plasma to EC50 for human FFA1 receptor expressed in human 1321N1 cells
[20] = Chemical stability in fasted state simulated intestinal fluid assessed as drug recovery at 37 degC after 2 hrs; assay type: physicochemical; details: read-out: Drug recovery

T1 sequence (O14842 whole entry): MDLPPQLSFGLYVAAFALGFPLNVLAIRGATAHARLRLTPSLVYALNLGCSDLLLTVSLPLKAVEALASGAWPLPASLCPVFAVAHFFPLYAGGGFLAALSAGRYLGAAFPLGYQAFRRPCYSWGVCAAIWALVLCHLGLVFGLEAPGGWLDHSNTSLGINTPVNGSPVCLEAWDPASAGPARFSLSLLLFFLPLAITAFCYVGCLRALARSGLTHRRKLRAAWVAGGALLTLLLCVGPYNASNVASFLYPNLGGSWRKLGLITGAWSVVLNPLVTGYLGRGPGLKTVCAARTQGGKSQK

Row | Compound | Efficacy [1] | EC50 [2] | Efficacy [3] | EC50 ([4]; read-out: pEC50 (converted)) | further results
1 | O=C(O)CCc1ccc(C#CC2CCCC2)cc1 | 94% | 33.9 µM | 105% | 0.49 µM | –
2 | CC/C=C\C/C=C\C/C=C\CCCCCCCC(=O)O [LINOLENIC ACID] | – | – | – | – | EC50 ([4]; read-out: EC50): 3 µM
3 | CCCCCCCC#Cc1ccc(CCC(=O)O)cc1 | 84% | 4.07 µM | 102% | 1.45 µM | –
4 | C/C=C/C#Cc1ccc(CCC(=O)O)c(F)c1 | 97% | 34.7 µM | 38% | 0.209 µM | –
5 | O=C(O)CCc1ccc(C#CC2CC2)cc1 | 128% | > 100 µM | – | 5.01 µM | –
6 | O=C(O)CCc1ccc(C#CC2=CCCCC2)cc1 | 100% | > 100 µM | – | 0.2 µM | –
7 | COc1ccc(CCN(C)CCCC(C#N)(c2ccc(OC)c(OC)c2)C(C)C)cc1OC (centres undefined) | – | – | – | – | remaining at 1 h [5]: 23%
8 | CC(C)=C(C)C#Cc1ccc(CCC(=O)O)cc1 | 105% | 7.59 µM | 102% | 0.0832 µM | –
9 | O=C(O)CCc1ccc(C#CC2CCCCC2)cc1 | 98% | 9.55 µM | 118% | 0.513 µM | –
10 | C/C(C#Cc1ccc(CCC(=O)O)c(F)c1)=C/CO | 105% | > 100 µM | – | – | –
11 | O=C(O)CCc1ccc(C#CCCc2ccccc2)cc1 | 128% | 4.79 µM | 102% | 1.82 µM | –
12 | C=C(C)C#Cc1ccc(CCC(=O)O)c(F)c1 | 106% | > 100 µM | – | – | –
13 | C/C=C\C#Cc1ccc(CCC(=O)O)c(F)c1 | 91% | 17.8 µM | 49% | 0.0479 µM | –
14 | O=C(O)CCc1ccc(C#CC2(O)CCCCC2)cc1 | – | > 100 µM | – | – | pEC50 ([4]; 1321-n1): < 4
15 | C/C=C(/C)C#Cc1ccc(CCC(=O)O)c(F)c1 | 103% | 20 µM | 101% | – | AUC(0-inf) [6]: 138 µM·h; Activity (Mus musculus [7]): Active; remaining at 24 h [8]: 100%; logD [9]: 1.79; solubility kinetic at 200 µM [10]: 191 µM (≈ 47 µg/mL); Activity (Mus musculus [11]): Active; Cmax [12]: 44.7 µM; remaining at 2 h [13]: 84%; remaining at 1 h [5]: 38%; half-life [14]: 99 min; clearance (Mus musculus [15]): 0.49 mL/min/kg; Tmax [16]: 15 min; remaining at 2 h [17]: 95%; Ratio EC50 [18]: 100; EC50 ([4]; read-out: EC50): 0.02 µM; Ratio [19]: >1000; remaining at 2 h [20]: 100%
16 | O=C(O)CCc1ccc(C#CCc2ccccc2)cc1 | 103% | 10.5 µM | 113% | 0.389 µM | –
17 | C/C=C(\C)C#Cc1ccc(CCC(=O)O)c(F)c1 | 97% | 26.3 µM | 89% | – | –
18 | C=C(C)C#Cc1ccc(CCC(=O)O)cc1 | 108% | > 100 µM | – | 0.417 µM | –
19 | C#Cc1ccc(CCC(=O)O)cc1 | – | > 100 µM | – | > 100 µM | –

Source: ChEMBL document CHEMBL3785041, “Discovery of a Potent Free Fatty Acid 1 Receptor Agonist with Low Lipophilicity, Low Polar Surface Area, and Robust in Vivo Efficacy” (J Med Chem, 2016)
